Bioassay records deposited in PubChem by Sanford-Burnham Center for Chemical Genomics.
An excerpt weighted towards active compounds, which were near 2% of everything screened.
DNMT1 block = inhibitors of human DNMT1 | P26358 | DNMT1 molecular beacon, Hinp1I cleavage, fluorescence | actives 0.83% (n = 360,000) | inhibition (reported as % activation of signal), % at 10 µM; in the data active = inhibition above about 50%
Target sequence (P26358 504-1616 limits assumed): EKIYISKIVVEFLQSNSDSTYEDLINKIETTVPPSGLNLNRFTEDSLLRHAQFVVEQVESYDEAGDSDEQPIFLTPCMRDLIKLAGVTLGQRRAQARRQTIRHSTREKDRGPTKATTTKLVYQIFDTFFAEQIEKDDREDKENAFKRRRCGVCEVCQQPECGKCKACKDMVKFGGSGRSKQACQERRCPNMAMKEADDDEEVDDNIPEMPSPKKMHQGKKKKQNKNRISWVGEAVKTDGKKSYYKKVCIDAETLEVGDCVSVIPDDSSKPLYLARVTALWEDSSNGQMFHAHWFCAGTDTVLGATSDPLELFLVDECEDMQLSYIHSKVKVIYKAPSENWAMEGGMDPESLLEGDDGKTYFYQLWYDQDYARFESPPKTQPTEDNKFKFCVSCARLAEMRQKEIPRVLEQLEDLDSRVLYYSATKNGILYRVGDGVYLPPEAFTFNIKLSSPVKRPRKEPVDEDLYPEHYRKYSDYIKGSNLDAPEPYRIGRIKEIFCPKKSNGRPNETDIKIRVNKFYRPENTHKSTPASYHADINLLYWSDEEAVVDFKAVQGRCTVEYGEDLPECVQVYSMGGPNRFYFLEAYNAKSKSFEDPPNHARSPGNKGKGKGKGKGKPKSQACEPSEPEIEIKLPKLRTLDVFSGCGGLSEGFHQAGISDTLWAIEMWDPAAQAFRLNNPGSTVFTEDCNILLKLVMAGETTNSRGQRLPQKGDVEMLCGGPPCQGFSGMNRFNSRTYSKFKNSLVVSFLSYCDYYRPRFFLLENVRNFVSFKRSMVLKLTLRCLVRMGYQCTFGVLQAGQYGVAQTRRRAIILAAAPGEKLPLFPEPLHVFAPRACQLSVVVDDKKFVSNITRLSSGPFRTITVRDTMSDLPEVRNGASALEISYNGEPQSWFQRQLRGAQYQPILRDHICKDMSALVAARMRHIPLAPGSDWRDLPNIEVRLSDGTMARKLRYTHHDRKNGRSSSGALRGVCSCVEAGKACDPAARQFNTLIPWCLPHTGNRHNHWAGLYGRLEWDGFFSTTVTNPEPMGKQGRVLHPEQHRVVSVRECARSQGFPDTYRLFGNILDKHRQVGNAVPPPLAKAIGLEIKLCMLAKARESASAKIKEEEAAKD
LMPTP block = blocks human LMPTP phosphatase; recombinant LMPTP-A, OMFP fluorogenic substrate, fluorescence intensity; P24666; actives 0.22% (n = 360,000); inhibition, % at 20 µM;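 active = compounds that cut the enzyme signal by at least half of the control window in the single-dose screen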;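 note: plate controls were DMSO wells with enzyme plus substrate for no effect and substrate without enzyme for full effect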
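Test system – LMPTP-A phosphatase enzyme · Quantity – 0.625 nM LMPTP-A final · Reagent – OMFP substrate, 400 µM final · Dosing – one test concentration per compound, 20 µM, with 3% DMSO overall · Timing – 50 min enzyme reaction at room temperature, protected from light · Detection – fluorescence intensity · Controls – substrate-only low control, DMSO enzyme-plus-substrate high control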
Scp-1 inhibitor = blocks human Scp-1 phosphatase activity | actives 0.88% (n = 340,000) | inhibition, % at 20 µM | Recombinant Scp1, phosphopeptide, malachite green phosphate absorbance;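 active = inhibition above about 50% at 20 µM, limit read from the data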;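 note: plate controls were DMSO wells with enzyme for no effect and wells lacking enzyme for full effect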
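System: SCP-1 catalytic domain; Reagent: Phospho 17-mer peptide substrate; Doses: one concentration, 20 µM, with 1.0% DMSO; Incubation: 45 min room-temperature reaction, 5 min colour, 30 min stabiliser; Signal: Phosphate-binding colour reagent, absorbance read at 630 nm.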
STEP block = inhibitors of human striatal-enriched phosphatase STEP | P54829 | recombinant STEP, OMFP fluorogenic substrate, fluorescence | inhibition, % at 20 µM | actives 0.25% (n = 360,000);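 active = inhibition at 20 µM, scaled per plate between control wells, above about 37%, limit read from the data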;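 note: 0% = DMSO with enzyme and substrate and 100% = substrate only without enzyme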
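System: STEP phosphatase, cell-free reaction; Buffer or medium: Bis-Tris pH 6.0 buffer with DTT, detergent; Incubation: 20 min at room temperature, dark; Measured by: fluorescence, 480/540 nm.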
Rpn11 inh = Rpn11 (human) deubiquitinase inhibition; O00487; human 26S proteasome, Ub4-pepOG fluorescence polarization; 20S core pre-blocked with epoxomicin; inhibition, % at 20 µM; actives 0.59% (n = 360,000);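 active = inhibition at 20 µM, scaled to each plate's controls, above about 33%, limit read from the data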
Scp1 confirm = Scp-1 (human) inhibition, single-dose confirmed | shares compounds with Scp-1 inhibitor | recombinant SCP-1 catalytic domain, phosphate release, malachite green absorbance | inhibition, % at 20 µM | actives 61% (n = 2,500);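 note: plate controls were DMSO with enzyme for no effect and buffer wells lacking enzyme for full effect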
MG interference = counter-screen for Scp-1 inhibitors: colorimetric interference; shares compounds with Scp-1 inhibitor; Colorimetric interference counterscreen, malachite green absorbance 630 nm; apparent inhibition (interference), % at 20 µM; 2,500 tested, under 10 active; AID 540313;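 note: compounds added after enzyme reaction finished so only phosphate colour detection is probed; plate controls were DMSO wells with completed Scp-1 reaction for no effect and substrate wells lacking enzyme for full effect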
Scp1 DSF = validation of human Scp-1 inhibitors by thermal shift binding. Recombinant SCP1, Sypro Orange thermal shift Tm. thermal shift relative to vanadate control, % at 40 µM. actives 25% (n = 1,500). shares compounds with Scp-1 inhibitor. AID 540329;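 active = substances whose mean melting-temperature shift, as a percentage of the reference inhibitor's shift, reaches about 5.3%, limit read from the data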;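 note: 0% = Tm of DMSO wells and 100% = Tm with sodium orthovanadate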
* marks the source's active call; other numbers are inactive results; x = not tested or not shown.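 Rule for the calls, unless noted: active = inhibition of at least 30% at 20 µM; inactive = the rest.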

SMILES	DNMT1 block	LMPTP block	Scp-1 inhibitor	STEP block	Rpn11 inh	Scp1 confirm	MG interference	others
c1ccc(CSc2nnc(-c3ccco3)o2)cc1	4	0	-10	0	-1	x	x
CCOC(=O)C1=CCN(S(=O)(=O)c2ccccc2C)C1c1cccc(Br)c1 (stereo unspecified)	-6	1	x	-5	3	x	x
Cc1cc(C(=O)OCC(=O)N2CC(=O)Nc3ccccc32)no1	-1	-3	-8	-4	0	x	x
O=C1CN(C(=O)COC(=O)c2cccc(OCc3ccccc3)c2)c2ccccc2N1	-5	3	-18	-6	2	x	x
O=C(NNC(=O)c1ccccc1Br)c1ccc2nc[nH]c2c1	22	5	73*	18	-3	66*	-10	Scp1 DSF=3
O=C(NNC(=O)c1ccc(NC(=O)c2ccccc2)cc1)c1ccccc1	25	22	62*	32	13	1	-19
COc1ccc(/C=N/NC(=O)c2ccc(COCC(F)(F)C(F)F)cc2)cc1	0	-2	-1	-1	-2	x	x
Cc1cccc(-c2nc(S(=O)(=O)c3ccccc3)c(N3CCOCC3)o2)c1	-4	1	54*	-1	0	0	4
Cc1nc(C(N)=O)nc2ccccc12	1	0	10	-1	1	x	x
COC(=O)[C@@]1(Cc2ccccc2)[C@H]2C(=O)N(C)C(=O)[C@H]2[C@H]2CN=C(SCc3ccc(Cl)cc3)N21	-2	0	9	-4	-2	x	x
CC[C@]12c3[nH]c4cc(CCC(=O)N(C)C)ccc4c3CCN1C(=O)[C@@H](CC(=O)NCc1cccc(C(F)(F)F)c1)C[C@@H]2C(=O)N1CCN(C(=O)C2CC2)CC1	3	-2	1	2	-9	x	x
Clc1ccc(C=NN2CCCCCC2)c(Cl)c1	3	1	67*	-1	2	-14	-19
O=C(O)Cc1ccc(NC(=O)c2ccc3c(c2)C(=O)N(Cc2ccco2)C3=O)cc1	38	3	69*	16	-6	58*	-16	Scp1 DSF=6.8*
Cc1nn(CC(=O)NCc2cccs2)c(=O)c2nn(-c3ccccc3)c(C)c12	-3	-2	51*	-2	-3	-18	-18
Cc1ccc(C(=O)N2CCOCC2)c(F)c1F	16	-1	3	0	1	x	x
Nc1nc(SCC(=O)NC2CCCCC2)n[nH]1	2	-1	-4	0	4	x	x
CC1CC(=Cc2ccc(N)cc2)C(=O)O1 (stereo unspecified)	2	-2	-8	-2	-4	x	x
CCCCc1ccc(S(=O)(=O)Nc2cc(C)on2)cc1	0	-1	70*	2	1	-19	-21
NC(=O)COC(=O)c1ccc(S(=O)(=O)NCc2ccco2)cc1	29	1	63*	6	-17	69*	-1	Scp1 DSF=0
Cc1ccc(NC(=O)CCc2nnc3ccc(NCc4ccco4)nn23)nc1	4	-1	12	-6	-12	x	x
O=C(CN1C(=O)CC(c2ccccc2)S(=O)(=O)c2ccccc21)N1CCCCC1 (stereo unspecified)	1	1	4	-2	4	x	x
O=C/C=C/c1c(-c2ccccc2)cc2oc3ccccc3cc1-2	2	2	14	1	5	x	x
CCCCn1cnc2c(c(-c3ccccc3)c(-c3ccccc3)n2Cc2ccco2)c1=N	-2	0	-3	-2	-7	x	x
O=C(Cc1cccc(NC(=O)C2CCN(C(=O)c3ccccc3)CC2)c1)Nc1cccc(C(=O)N2CCCCC2)c1	0	-2	-4	-2	4	x	x
CC(C)N(CCCNC(=O)c1nn(C)c2c1CS(=O)(=O)c1ccccc1-2)Cc1ccccc1	1	0	-3	0	-7	x	x
SMILES	DNMT1 block	LMPTP block	Scp-1 inhibitor	STEP block	Rpn11 inh	Scp1 confirm	MG interference	others
Cc1ccc(CNC(=O)CN(C)S(=O)(=O)c2ccc3c(c2)n(C)c(=O)c(=O)n3C)cc1	1	2	-3	0	2	-1	-10
CC(C)(CN1CCCN(CC(C)(C)C(=O)O)C1=O)C(=O)O	2	-2	x	1	-5	x	x
CCOC(=O)CSc1[nH]c(=O)cc(C)c1C#N	1	-1	50*	-2	1	-27	-22
COc1ccc(CN(C)CCCn2ccc(N)nc2=O)cc1OC	2	-3	x	0	-4	x	x
Cc1ccc(NC(=O)CSc2ccccc2NC(=O)c2ccccc2Cl)cc1Cl	21	3	90*	-3	15	63*	-15	Scp1 DSF=5
O=C(O)c1cc(-c2ccc(/C=C3\NC(=O)N(c4ccccc4)C3=O)o2)ccc1Cl	57*	-1	73*	40*	-3	55*	-8	Scp1 DSF=9.1*
CC1=CCC(C(=O)O)C(C(=O)Nc2ccc(-c3nc4ccc(C)cc4s3)cc2)C1 (stereo unspecified)	25	1	50*	2	3	65*	-5	Scp1 DSF=4
CCOC1CCCc2oc(-c3ccc(N(C)C)cc3)c(C(=O)OC)c21 (stereo unspecified)	x	1	x	x	x	x	x
COc1cccc(C(=O)c2cn(CC(=O)NCc3ccco3)c3nc(C)ccc3c2=O)c1	14	12	62*	-1	-2	66*	-8	Scp1 DSF=-12
C=Cc1ccc(CC2(C)C(=O)Nc3ccc(-c4cccnc4)cc32)cc1 (stereo unspecified)	-2	1	x	1	-16	x	x
CCc1ccccc1NC(=O)CCS(=O)(=O)c1ccc(OC)cc1	45	0	55*	9	8	48*	-13	Scp1 DSF=-7
CN(C(=O)c1cc2c(=O)n3ccccc3nc2n1C)C1CCCCC1	2	1	80*	1	7	-17	-14
CC12CC3CC(C)(C1)CC(C(=O)NCc1cccnc1)(C3)C2	3	-3	7	0	1	x	x
Cn1cc(CN2CCC(C(=O)Nc3ccc(Oc4ccccc4F)cc3)CC2)cn1	0	0	6	-1	0	x	x
CCOC(=O)c1cc(-c2ccc(/C=C3/C(=O)N(c4ccc(C(=O)O)cc4)N=C3C)o2)ccc1Cl	30	20	12	8	-10	x	x
C[n+]1cn(/N=C/c2ccccc2)c2ccccc21	-1	-3	113*	-4	0	-4	-8
CC(=O)NC(c1ccccc1)c1cc([N+](=O)[O-])c2cccnc2c1O (stereo unspecified)	-5	7	-14	8	38	x	x
CN(Cc1ccccc1)C(=O)COC(=O)/C=C/c1ccco1	32	12	65*	8	-8	62*	-9	Scp1 DSF=-13
Cc1cccc(N2CCN(c3ccc(NC(=O)/C=C(/C(=O)O)c4ccccc4)cc3)CC2)c1	0	-1	58*	2	-6	72*	-10	Scp1 DSF=-5
CC(C=NNc1ccc([N+](=O)[O-])cn1)=Cc1ccccc1	20	0	1	-2	22	x	x
